Assay results: paper PMC6682138 (ACS Omega, 2019)

Tested on: A549 cells
Assay: MTT cytotoxicity assay, A549
Format: cell-based, human
Conditions: read-out: IC50 A549, 24 h incubation
In short: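 MTT assay. Cells seeded at 2 × 10^4 per well. A549 and HeLa S3 were maintained in DMEM with 10% FBS, 2 mM L-glutamine and antibiotics at 37 °C, 5% CO2. Test compound in DMSO (0.5%) applied at 100–3.125 μM for 24 h. After a PBS wash, cells received fresh DMEM with MTT (5 mg/mL) for 3–4 h in the dark. DMSO was added and absorbance read at 570 nm. Inhibition % = (A−B)/A × 100 versus untreated control, and IC50 taken from viability–concentration curves.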

Compound: N.N.[Cl][Pt][Cl] [cisplatin, reference compound]
- IC50: 18 ± 3.1 µM
